Assay results reported in ChEMBL document CHEMBL3098016, “Biphenyl derivatives incorporating urea unit as novel VEGFR-2 inhibitors: design, synthesis and biological evaluation” (Bioorg Med Chem, 2014).
pIC50: −log10 of the molar value. Blank lines part the entries; values can stand above or below the compound they belong to.

Tests used:
K562 = experiment: Antiproliferative activity against human K562 cells after 48 hrs by MTT assay; conditions: K562, 48 h
[1] = Antiproliferative activity against human SGC7901 cells after 48 hrs by MTT assay; conditions: SGC-7901, 48 h
LoVo = experiment: Antiproliferative activity against human LoVo cells after 48 hrs by MTT assay
[2] = Antiproliferative activity against human SH-SY5Y cells after 48 hrs by MTT assay
MDA-MB-231 = experiment: Antiproliferative activity against human MDA-MB-231 cells after 48 hrs by MTT assay; format: functional, cell-based; conditions: MDA-MB-231, 48 h
Outline: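 Cells in exponential growth plated at 1 × 10⁴ cells/well and incubated 24 h at 37 °C. Compounds were then added at various concentrations for 48 h. MTT (5 mg/mL) was added, followed by 4 h at 37 °C. Supernatant was removed and formazan dissolved in DMSO, with absorbance read at 490 nm. IC50 in µM.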

[3] = biological target: Vascular endothelial growth factor receptor 2 (Homo sapiens, UniProt P35968); experiment: Inhibition of VEGFR2 (unknown origin) after 30 mins by HTRF assay
Sequence of Vascular endothelial growth factor receptor 2 (P35968 whole entry): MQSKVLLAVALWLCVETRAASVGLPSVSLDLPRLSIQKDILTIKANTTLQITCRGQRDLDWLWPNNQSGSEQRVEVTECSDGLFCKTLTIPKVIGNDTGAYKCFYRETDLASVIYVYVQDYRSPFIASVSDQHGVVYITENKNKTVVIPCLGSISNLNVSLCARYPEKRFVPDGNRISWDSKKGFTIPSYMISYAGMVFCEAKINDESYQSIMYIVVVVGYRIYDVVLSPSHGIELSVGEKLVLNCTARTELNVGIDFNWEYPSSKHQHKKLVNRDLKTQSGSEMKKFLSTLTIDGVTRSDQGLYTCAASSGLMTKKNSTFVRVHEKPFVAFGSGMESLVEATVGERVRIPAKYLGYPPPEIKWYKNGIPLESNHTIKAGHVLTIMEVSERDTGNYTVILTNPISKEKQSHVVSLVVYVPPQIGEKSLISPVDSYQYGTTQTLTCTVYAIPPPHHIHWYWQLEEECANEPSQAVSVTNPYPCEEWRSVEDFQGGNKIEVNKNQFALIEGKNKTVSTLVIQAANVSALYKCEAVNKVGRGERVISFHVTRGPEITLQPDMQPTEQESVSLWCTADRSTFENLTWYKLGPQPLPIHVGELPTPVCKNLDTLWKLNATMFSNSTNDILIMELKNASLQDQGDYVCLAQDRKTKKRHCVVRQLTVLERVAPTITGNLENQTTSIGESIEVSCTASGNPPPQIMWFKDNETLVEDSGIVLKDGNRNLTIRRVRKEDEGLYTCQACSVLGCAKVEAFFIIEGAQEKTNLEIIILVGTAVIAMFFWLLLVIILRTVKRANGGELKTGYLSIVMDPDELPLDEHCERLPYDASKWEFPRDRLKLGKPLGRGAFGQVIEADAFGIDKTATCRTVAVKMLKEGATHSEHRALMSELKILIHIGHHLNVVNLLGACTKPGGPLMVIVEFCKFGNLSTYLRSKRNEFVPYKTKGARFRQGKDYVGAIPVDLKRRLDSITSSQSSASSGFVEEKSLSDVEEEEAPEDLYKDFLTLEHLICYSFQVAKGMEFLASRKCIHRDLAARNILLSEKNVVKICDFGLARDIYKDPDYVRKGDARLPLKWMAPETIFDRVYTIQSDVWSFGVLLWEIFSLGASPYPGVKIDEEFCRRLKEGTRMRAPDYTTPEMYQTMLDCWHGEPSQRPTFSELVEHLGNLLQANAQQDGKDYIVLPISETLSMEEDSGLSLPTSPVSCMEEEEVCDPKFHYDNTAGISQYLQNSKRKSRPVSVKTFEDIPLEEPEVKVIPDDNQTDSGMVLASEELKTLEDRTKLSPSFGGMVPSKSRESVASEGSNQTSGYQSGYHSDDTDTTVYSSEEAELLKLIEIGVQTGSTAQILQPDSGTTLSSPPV

pIC50 (K562): 5.65
pIC50 (LoVo): 4.95
Structure (SMILES): COc1cc(-c2cc(NC(=O)Nc3ccc(OCCCN4CCOCC4)cc3)cc(OC)c2OC)ccc1C(C)=O
pIC50 [1]: 4.09
pIC50 [2]: 4.98

pIC50 [3]: < 6.52
Structure (SMILES): COc1cc(-c2cc(NC(=O)Nc3ccc(OCCN(C)C)cc3C)cc(OC)c2OC)ccc1C(C)=O

pIC50 [3]: < 6.52
Structure (SMILES): COc1cc(-c2cc(NC(=O)Nc3ccc(OCCN(C)C)cc3)cc(OC)c2OC)ccc1C(C)=O

pIC50 [3]: < 6.52
Structure (SMILES): COc1cc(-c2cc(NC(=O)Nc3ccc(OCCN4CCOCC4)cc3)cc(OC)c2OC)ccc1C(C)=O

pIC50 [3]: < 6.52
Structure (SMILES): COc1cc(-c2cc(NC(=O)Nc3cc(OCCN4CCCCC4)ccc3C)cc(OC)c2OC)ccc1C(C)=O

Second part, the compound before the results:

Structure (SMILES): CNC(=O)c1cc(Oc2ccc(NC(=O)Nc3ccc(Cl)c(C(F)(F)F)c3)cc2)ccn1 [SORAFENIB]
pIC50 (K562): 6.07
pIC50 [1]: 4.00
pIC50 (LoVo): 5.18
pIC50 (MDA-MB-231): 4.46
pIC50 [2]: 5.24

Structure (SMILES): CCN(CC)CCOc1ccc(NC(=O)Nc2cc(OC)c(OC)c(-c3ccc(C(C)=O)c(OC)c3)c2)cc1
pIC50 [3]: < 6.52

Structure (SMILES): CCN(CC)CCOc1ccc(NC(=O)Nc2cc(OC)c(OC)c(-c3ccc(/C(C)=N/O)c(OC)c3)c2)c(C)c1
pIC50 [3]: < 6.52
